Tb MetRS inh = Trypanosoma brucei MetRS inhibition; hit rate 0.4% among 360,000; purified T. brucei MetRS, ATP depletion, Kinase-Glo luminescence; inhibition, % at 11.9 µM; AID 624268;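 active means inhibition above a per-plate cutoff of the control wells' mean inhibition plus 3 SD, cut at about 5.5% in these data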
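Assay system: T. brucei methionyl-tRNA synthetase, purified | Medium: HEPES buffer with MgCl2, KCl, DTT, spermine, BSA, pyrophosphatase | Compound: 11.9 µM single point | Incubation: 15 min enzyme-compound preincubation, 2 h reaction, 10 min detection, 25 °C | Measured by: Kinase-Glo luciferase luminescence reporting remaining unconsumed ATP | Measure: % inhibition normalized to control-well medians | Replication: Singlicate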
Rpn11 inh = Rpn11 (human) deubiquitinase inhibition; hit rate 0.59% among 360,000; AID 588493; inhibition, % at 20 µM; human 26S proteasome, Ub4-pepOG fluorescence polarization; 20S core pre-blocked with epoxomicin;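 active means inhibition at 20 µM, scaled to each plate's controls, above about 33%, limit read from the data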
CSN inh = CSN deneddylation inhibition; Q92905; Purified CSN, SCF-Nedd8-OG deneddylation, fluorescence polarization; inhibition, % at 12.5 µM; hit rate 0.38% among 360,000; AID 651999;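 active means pattern-corrected inhibition above about 35%, with an unprinted fluorescence ratio check between 0.5 and 1.5, limit read from the data, passing the limit was not always enough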
Target sequence (Q92905 whole entry, looked up, one chain of several): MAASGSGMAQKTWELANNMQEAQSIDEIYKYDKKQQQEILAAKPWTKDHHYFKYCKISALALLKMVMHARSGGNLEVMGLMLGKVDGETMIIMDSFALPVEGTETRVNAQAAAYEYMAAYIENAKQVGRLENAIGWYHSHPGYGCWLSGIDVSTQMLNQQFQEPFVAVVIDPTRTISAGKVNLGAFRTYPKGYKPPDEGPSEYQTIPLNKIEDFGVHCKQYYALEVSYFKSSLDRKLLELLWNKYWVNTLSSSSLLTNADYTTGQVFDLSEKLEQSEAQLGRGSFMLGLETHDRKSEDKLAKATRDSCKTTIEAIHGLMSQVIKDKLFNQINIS
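Assay system: purified human Csn5 enzyme expressed in HEK293T cells; measure: % inhibition; also added: SCFSkp2-Nedd8OG substrate at 10 nM final; technique: fluorescence polarization; times: reaction 90 min, room temperature; medium: Tris buffer pH 7.5, NaCl, DTT, Tween-20, trehalose, ovalbumin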
Neddyl block = blocks human cullin neddylation; hit rate 0.58% among 360,000; P61081+Q13564; TR-FRET cullin neddylation, biochemical; inhibition, % at 25 µM; in the data active means inhibition above about 36%
PREPL inh = inhibits the human prolyl oligopeptidase-like enzyme; Q4J6C6; recombinant PREPL, fluorescence polarization activity-based probe; inhibition, % at 5.96 µM; hit rate 0.68% among 320,000; in the data active means inhibition above about 43%
HNF4A DNA FP = change in binding of human HNF4 alpha to DNA. activity change, % at 10 µM. P41235. HNF4a-FITC DNA binding, fluorescence polarization, 1 h. hit rate 0.3% among 360,000. AID 1224865; in the data active means activity change above about 30%, passing the limit was not always enough
Large screens that a line does not name were inactive. Compounds with a hit are over-represented: about 2.4% of the library has one in this group of screens.

O=C(NCC(=O)N1CCCCC1)c1ccc2ccccc2c1	none
CCCCN1C[C@H](Cc2ccccc2)[C@@H](CC(=O)Nc2ccccc2)C1=O	none
COc1ccc(/C=C/C(=O)NCCCc2ccccc2)cc1	none
C#CCOCCOCCOCCNc1nc(N2CCN(C(=O)[C@H](CCCCN)n3cc([C@@H](N)CC(C)C)nn3)CC2)nc(N2CCN(C(=O)[C@H](Cc3ccc(O)cc3)n3cc([C@@H](N)CC(C)C)nn3)CC2)n1	none (no result: Tb MetRS inh, Rpn11 inh, CSN inh, Neddyl block, HNF4A DNA FP)
N#Cc1ccccc1OCC(=O)Nc1ccc(S(=O)(=O)N2CCOCC2)cc1	none
O=C(NCc1ccccc1)C(=O)NCC1OCCN1S(=O)(=O)c1ccc([N+](=O)[O-])cc1 (centres undefined)	HNF4A DNA FP 32.1
N#CCSc1nc2cc(C(=O)N3CCCC3)ccc2c(=O)n1Cc1ccccc1	none
COC(=O)c1cc(OC)c(OC)cc1NC(=O)CCN1C(=O)C2CCCCC2C1=O (centres undefined)	none (no result: PREPL inh)
NC1=NC(=O)/C(=C/c2ccc(OCC(=O)O)cc2)S1	none (no result: PREPL inh)
O=C(O)c1ccccc1N/N=C/c1c(Sc2nnnn2-c2ccccc2)nc2ccccn2c1=O	CSN inh 97, HNF4A DNA FP 96 (not shown: Rpn11 inh)
COc1cc(O)c(C(C)=O)c(CC(=O)O)c1	CSN inh 35.0
O=C(CCCn1c(=O)oc2ccccc21)N1CCN(c2ccc(F)cc2)CC1	none
CCC[C@H]1CN(c2ccccc2)C(=O)[C@@H]1CC(=O)Nc1ccc(Br)cc1	none (no result: PREPL inh)
O=S(=O)(O)c1cc(O)c2cc(Nc3ccccc3)ccc2c1	Neddyl block 44.3 (no result: PREPL inh)
Cc1ccc2cc(CCNC(=O)c3ccc4c(c3)OCO4)c(=O)[nH]c2c1C	HNF4A DNA FP 34
OC[C@@H]1CN(Cc2cccs2)C[C@H](n2cnc3c(NCc4ccc(F)cc4)ncnc32)O1	none (no result: PREPL inh)
COc1ccc(C2C(C(=O)c3ccccc3)N3c4ccccc4C=CC3C2[N+](=O)[O-])cc1 (centres undefined)	CSN inh 37 (not shown: Rpn11 inh, PREPL inh)
Cc1ccccc1CN1CCN(C(=O)c2ccc(F)cc2)CC1	none (no result: PREPL inh)
CC(C)CNC(=O)c1cc([N+](=O)[O-])ccc1N1CCCCC1	none
CCc1nc2ccc(C(=O)Nc3cccc(OCC(=O)N(C)C)c3)cn2c1N(C=O)Cc1ccc(OC)cc1	none (no result: PREPL inh)
CC(C)(C)/C(O)=C/c1nc2ccccc2[nH]c1=O	none
Cc1ccc2cc(CCNC(=O)C(C)C)c(=O)[nH]c2c1C	none
COc1ccc(N(C(=O)C(C)C)S(=O)(=O)c2ccc3ccccc3c2)cc1	none
CCCCn1c(N)c(N(CCOC)C(=O)c2oc3ccc(OCC)cc3c2C)c(=O)[nH]c1=O	none
Cc1cc(C)c(S(=O)(=O)/N=C2/C=C(SCC(=O)O)C(=O)c3ccccc32)cc1C	HNF4A DNA FP 37.6 (no result: PREPL inh)
CN(C)/C=C1/Sc2ccccc2C1=O	none
O=C(C1CCCCC1)N1CCN(S(=O)(=O)c2cccc([N+](=O)[O-])c2)CC1	none
COc1ccccc1Nc1ccc2c(O)cc(S(=O)(=O)O)cc2c1	Neddyl block 46.3 (no result: PREPL inh)
Nc1ccc(S(=O)(=O)N2CCc3ccccc32)cc1	HNF4A DNA FP 84.9
CC(C)Cn1c(N)c(C(=O)CSc2nc3ccccc3n2C)c(=O)n(C)c1=O	HNF4A DNA FP 47.8
CC(=O)N(\C=C/C=C/C=C1\Sc2ccccc2C1=O)c1ccccc1	HNF4A DNA FP 49
COc1ccccc1NC(=O)Cn1nnc(-c2ccccc2NC(=O)c2cccs2)n1	CSN inh 37.0
COc1ccc(NC(=O)CSc2ccc3nnc(-c4cccnc4)n3n2)c(OC)c1	PREPL inh 45.4
O=C(c1ccc(Cn2c(=S)[nH]c3ccc(N4CCOCC4)cc3c2=O)cc1)N1CCN(c2ccc(F)cc2)CC1	PREPL inh 63.3
O=c1[nH]c2ccccc2nc1/C=C/c1ccc(F)cc1	HNF4A DNA FP 44 (not shown: Rpn11 inh)
O=C(c1ccoc1)N1CCN(c2cc(-c3cccc(F)c3)nc3cc(-c4cccc(Cl)c4)nn23)CC1	none (no result: PREPL inh)
Cc1c(CC(=O)O)c(=O)oc2c(C)c(OCc3ccc(F)cc3Cl)ccc12	CSN inh 53
CC(=O)c1ccc(N2CCN(C(=O)C3CCN(S(=O)(=O)Cc4ccccc4)CC3)CC2)cc1	CSN inh 92.1
O=S(=O)(c1cnc[nH]1)N1CCc2ccccc21	CSN inh 73.1 (not shown: Rpn11 inh)

Source: PubChem BioAssay (several laboratories)
